In ChEMBL document CHEMBL4706597, “Structure-guided optimization and mechanistic study of a class of quinazolinone-threonine hybrids as antibacterial ThrRS inhibitors” (Eur J Med Chem, 2020):
Converted amounts (≈) assume the structure as drawn. The source made the active and inactive calls. No cut-off for these calls is given here.

Legend:
[1] = tested on: Salmonella enterica; assay: Binding affinity to Salmonella enterica Threonyl-tRNA synthetase assessed as change in melting temperature at 0.5 mM incubated for 10 mins by SYPRO orange dye-based thermal shift assay
In short: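 SeThrRS 8 μM in 100 mM HEPES pH 7.5, 150 mM NaCl, 4× SYPRO orange, with 0.5 mM compound or 0.5% DMSO blank; 25 °C for 10 min, then ramped 25 to 95 °C at 1 °C/min, fluorescence read every 30 s. Tm fitted from melt curve; ΔTm = with minus without compound; mean of three independent experiments.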

[2] = tested on: Salmonella enterica; assay: Inhibition of Salmonella enterica Threonyl-tRNA synthetase assessed as reduction in aminoacylation activity at 100 uM using L-threonine as substrate incubated for 3 hrs by Kinase-glo luminescence assay relative to control
In short: (§1)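 3 h at room temperature, stopped with Kinase-Glo, luminescence read. Inhibition % = (RLU compound − RLU blank)/(RLU no-enzyme − RLU blank) × 100, at 100 μM compound. IC50 run for compounds above 50% inhibition at 100 μM, fitted as 100/(1+([I]/IC50)^B). Mean of three independent assays.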

[3] = tested on: Staphylococcus aureus; assay: Antibacterial activity against Staphylococcus aureus ATCC 29213 assessed as reduction in bacterial growth incubated for 18 hrs by CLSI based broth microdilution assay; assay type: functional
In short: (§2)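 Broth microdilution per CLSI; compounds in 2-fold dilutions starting from 256 μg/mL. Defined medium: M9 with 0.4% glucose plus 100 μM of all canonical amino acids. MIC read as growth end point.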

[4] = tested on: Staphylococcus aureus; assay: Antibacterial activity against methicillin-resistant Staphylococcus aureus R3708 assessed as reduction in bacterial growth incubated for 18 hrs by CLSI based broth microdilution assay; assay type: functional
In short: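 Broth microdilution under CLSI conditions, with 2-fold compound dilutions starting at 256 μg/mL. Medium was M9 with 0.4% glucose, supplemented with 100 μM of all canonical amino acids.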

[5] = tested on: Enterococcus faecalis; assay: Antibacterial activity against Enterococcus faecalis ATCC 29212 assessed as reduction in bacterial growth incubated for 18 hrs by CLSI based broth microdilution assay; assay type: functional; in short: as §2
[6] = tested on: Escherichia coli; assay: Antibacterial activity against Escherichia coli ATCC 25922 assessed as reduction in bacterial growth incubated for 18 hrs by CLSI based broth microdilution assay; assay type: functional; in short: as §2
[7] = tested on: Salmonella enterica; assay: Antibacterial activity against Salmonella enterica 87 assessed as reduction in bacterial growth incubated for 18 hrs by CLSI based broth microdilution assay; assay type: functional; in short: as §2
[8] = tested on: Pseudomonas aeruginosa; assay: Antibacterial activity against Pseudomonas aeruginosa ATCC 27853 assessed as reduction in bacterial growth incubated for 18 hrs by CLSI based broth microdilution assay; assay type: functional; in short: as §2
[9] = Inhibition of Salmonella enterica Threonyl-tRNA synthetase assessed as reduction in aminoacylation activity using L-threonine as substrate incubated for 3 hrs by Kinase-glo luminescence assay; in short: as §1
[10] = tested on: Salmonella enterica; assay: Potency index, ratio of IC50 of parent compound to IC50 of compound for inhibition of Salmonella enterica Threonyl-tRNA synthetase assessed as reduction in aminoacylation activity using L-threonine as substrate incubated for 3 hrs by Kinase-glo luminescence assay
[11] = Binding affinity to Salmonella enterica Threonyl-tRNA synthetase at 200 uM by isothermal titration calorimetry
In short: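 ITC: 20 μM SeThrRS in cell, 200 μM ligand in syringe, both in 20 mM HEPES pH 7.5, 150 mM NaCl. First injection 5 μL, then 24 × 10 μL at 180 s spacing. Ligand-into-buffer isotherm subtracted as baseline; one-site model fit gives Kd, ΔH, ΔS, N.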

[12] = tested on: Salmonella enterica; assay: Inhibition of Salmonella enterica Threonyl-tRNA synthetase assessed as reduction in aminoacylation activity at 10 uM using increasing concentration of L-threonine as substrate incubated for 3 hrs by Kinase-glo luminescence assay
In short: (§3)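 Aminoacylation by SeThrRS followed as ATP consumption (Kinase-Glo luminescence) after 3 h at room temperature. Inhibitor held at 10 μM while one substrate (L-Thr, tRNA^Thr or ATP, per line) was raised stepwise to test competition. Other components as in the standard assay.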

[13] = tested on: Salmonella enterica; assay: Inhibition of Salmonella enterica Threonyl-tRNA synthetase assessed as reduction in aminoacylation activity at 10 uM using increasing concentration of t-RNAthr as substrate incubated for 3 hrs by Kinase-glo luminescence assay; in short: as §3
[14] = tested on: Salmonella enterica; assay: Inhibition of Salmonella enterica Threonyl-tRNA synthetase assessed as reduction in aminoacylation activity at 10 uM using increasing concentration of ATP as substrate incubated for 3 hrs by Kinase-glo luminescence assay; in short: as §3

With `O=C1CC[C@H](C(=O)NC/C=C/Cn2cnc3cc(Cl)c(Cl)cc3c2=O)N1` as the molecule, how does the ΔTm [1] read?
Its ΔTm is -0.2 °C.

What about the inhibition [2] of the same molecule?
Its inhibition is 0%.

Which results are given for `C[C@H](O)[C@@H](N)C(=O)NC/C=C/Cn1cnc2cc(Cl)c(Cl)cc2c1=O`?
ΔTm [1]: 0.6 °C; inhibition [2]: 6%

What does the source list for `O=C(CC1NCCCC1O)Cn1cnc2cc(Br)c(Cl)cc2c1=O` (stereo unspecified) [HALOFUGINONE]?
ΔTm [1]: -1.5 °C; inhibition [2]: 4%; MIC [3]: 64 µg/mL (≈ 154 µM); MIC [4]: 64 µg/mL (≈ 154 µM); MIC [5]: 128 µg/mL (≈ 309 µM); MIC [6]: 128 µg/mL (≈ 309 µM); MIC [7]: 64 µg/mL (≈ 154 µM); MIC [8]: 64 µg/mL (≈ 154 µM)

For `CC1(C)S[C@@H]2[C@H](NC(=O)[C@H](N)c3ccccc3)C(=O)N2[C@H]1C(=O)O` [AMPICILLIN], which MIC [6] is on record?
The MIC was 1 µg/mL (≈ 2.86 µM).

What about the MIC [7] of the same molecule?
The MIC was 1 µg/mL (≈ 2.86 µM).

What about the MIC [8] of the same molecule?
The MIC was 0.5 µg/mL (≈ 1.43 µM).

Which ΔTm [1] does the source give for `N[C@@H](CO)C(=O)NC/C=C/Cn1cnc2cc(Cl)c(Cl)cc2c1=O` here?
The ΔTm was 0.6 °C.

And the inhibition [2]?
Its inhibition is 2%.

What does the source list for `O=C1CC[C@@H](C(=O)NC/C=C/Cn2cnc3cc(Cl)c(Cl)cc3c2=O)N1`?
ΔTm [1]: -0.4 °C; inhibition [2]: 5%

Which results are given for `C=CCN[C@H](C(=O)NC/C=C/Cn1cnc2cc(Cl)c(Cl)cc2c1=O)[C@@H](C)O`?
ΔTm [1]: 22.1 °C; inhibition [2]: 100%; IC50 [9]: 1200 nM

With `CCN[C@H](C(=O)NC/C=C/Cn1cnc2cc(Cl)c(Cl)cc2c1=O)[C@@H](C)O` as the molecule, how does the ΔTm [1] read?
The ΔTm was 22.5 °C.

What about the inhibition [2] of the same molecule?
Its inhibition is 100%.

What about the IC50 [9] of the same molecule?
Its IC50 is 960 nM.

What about the MIC [3] of the same molecule?
The MIC was 64 µg/mL (≈ 155 µM).

And the MIC [4]?
The MIC was 32 µg/mL (≈ 77.4 µM).

What about the MIC [5] of the same molecule?
Its MIC is 32 µg/mL (≈ 77.4 µM).

What about the MIC [6] of the same molecule?
Its MIC is 16 µg/mL (≈ 38.7 µM).

And the MIC [7]?
Its MIC is 32 µg/mL (≈ 77.4 µM).

What about the MIC [8] of the same molecule?
The MIC was 32 µg/mL (≈ 77.4 µM).

Which results are given for `CC(C)N[C@H](C(=O)NC/C=C/Cn1cnc2cc(Cl)c(Cl)cc2c1=O)[C@@H](C)O`?
ΔTm [1]: 14.1 °C; inhibition [2]: 63%; IC50 [9]: 49300 nM

What does the source list for `CCO[C@H](C)[C@H](N)C(=O)NC/C=C/Cn1cnc2cc(Cl)c(Cl)cc2c1=O`?
ΔTm [1]: 0.2 °C; inhibition [2]: 4%

Which results are given for `C[C@@H](O)[C@H](NCC#N)C(=O)NC/C=C/Cn1cnc2cc(Cl)c(Cl)cc2c1=O`?
ΔTm [1]: 18.8 °C; inhibition [2]: 93%; IC50 [9]: 9600 nM

With `C[C@@H](O)[C@H](N)C(=O)NS(=O)(=O)c1cccc(-c2ccc3[nH]ncc3c2)c1` as the molecule, how does the MIC [3] read?
The MIC was over 256 µg/mL.

What about the MIC [4] of the same molecule?
Its MIC is over 256 µg/mL.

What about the MIC [5] of the same molecule?
The MIC was over 256 µg/mL.

What about the MIC [6] of the same molecule?
Its MIC is over 256 µg/mL.

And the MIC [7]?
Its MIC is over 256 µg/mL.

What about the MIC [8] of the same molecule?
The MIC was over 256 µg/mL.

With `CN[C@H](C(=O)NC/C=C/Cn1cnc2cc(Cl)c(Cl)cc2c1=O)[C@@H](C)O` as the molecule, how does the ΔTm [1] read?
The ΔTm was 28.4 °C.

What about the inhibition [2] of the same molecule?
The inhibition was 100%.

And the IC50 [9]?
Its IC50 is 500 nM.

And the Ratio IC50 [10]?
The Ratio IC50 was 3.

And the Kd [11]?
Its Kd is 400 nM.

What about the inhibition [12] of the same molecule?
Its inhibition is “Active”.

And the inhibition [13]?
The inhibition was “Active”.

And the inhibition [14]?
Its inhibition is “Active”.

What about the MIC [3] of the same molecule?
Its MIC is 32 µg/mL (≈ 80.1 µM).

What about the MIC [4] of the same molecule?
The MIC was 32 µg/mL (≈ 80.1 µM).

What about the MIC [5] of the same molecule?
The MIC was 32 µg/mL (≈ 80.1 µM).

And the MIC [6]?
Its MIC is 16 µg/mL (≈ 40.1 µM).

What about the MIC [7] of the same molecule?
Its MIC is 16 µg/mL (≈ 40.1 µM).

What about the MIC [8] of the same molecule?
Its MIC is 32 µg/mL (≈ 80.1 µM).

What does the source list for `C[C@@H](O)[C@H](NCCF)C(=O)NC/C=C/Cn1cnc2cc(Cl)c(Cl)cc2c1=O`?
ΔTm [1]: 19.1 °C; inhibition [2]: 99%; IC50 [9]: 2500 nM; MIC [3]: 32 µg/mL (≈ 74.2 µM); MIC [4]: 64 µg/mL (≈ 148 µM); MIC [5]: 32 µg/mL (≈ 74.2 µM); MIC [6]: 32 µg/mL (≈ 74.2 µM); MIC [7]: 32 µg/mL (≈ 74.2 µM); MIC [8]: 64 µg/mL (≈ 148 µM)

With `CC(C)(O)[C@H](N)C(=O)NC/C=C/Cn1cnc2cc(Cl)c(Cl)cc2c1=O` as the molecule, how does the ΔTm [1] read?
Its ΔTm is 0.9 °C.

And the inhibition [2]?
The inhibition was 0%.

With `CN[C@H](CC(C)C)C(=O)N[C@H]1C(=O)N[C@@H](CC(N)=O)C(=O)N[C@H]2C(=O)N[C@H]3C(=O)N[C@H](C(=O)N[C@H](C(=O)O)c4cc(O)cc(O)c4-c4cc3ccc4O)[C@H](O)c3ccc(c(Cl)c3)Oc3cc2cc(c3O[C@@H]2O[C@H](CO)[C@@H](O)[C@H](O)[C@H]2O[C@H]2C[C@](C)(N)[C@H](O)[C@H](C)O2)Oc2ccc(cc2Cl)[C@H]1O` [VANCOMYCIN] as the molecule, how does the MIC [5] read?
The MIC was 2 µg/mL (≈ 1.38 µM).
